This is a sample that favours compounds with a hit; in the whole collection about 2% have one here.
XiGFP reactiv: X-chromosome reactivation activator; XiGFP mouse fibroblasts, % GFP-positive cells imaging, 3 d; cells co-treated with 5-aza-dC sensitizer; scaled so ellipticine positive control = 100%; activation, % at 7.58 µM; actives 0.055% (n = 360,000);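 active means mean normalized replicate activation at least 10% and every replicate at or above 10%; inconclusive means only one of the two criteria met; inactive means mean below 10% and not all replicates reach 10%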;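 further: 0% = median of on-plate neutral control wells and 100% = ellipticine 6 µM median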
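assay system = SV40-immortalized XiGFP fibroblast cells, line 68-5-11 | buffer or medium = DMEM plus 5-aza-dC sensitizer | doses = single-point pinned compound dosing | times = 3-day compound exposure, then 15 min fixation at room temperature | benchmarks = positive control ellipticine, 6 µM final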
LGR2 inh: inhibitors of bursicon-induced Drosophila LGR2 receptor cAMP signaling. actives 0.35% (n = 380,000). inhibition, % at 9.99 µM. AID 720647. HEK293 LGR2, CRE-luciferase, bursicon-stimulated, 4 h;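 active means drop in luminescence signal, shown as inhibition above about 50% in the replicate tests, limit read from the data, passing the limit was not always enough; inconclusive means probably only some replicates passing the limit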;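 further: agonist challenge used bursicon conditioned medium at about half maximal strength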
TROY NFkB inh: inhibitors of TROY-dependent NF-kB signaling; Q293 LMP1-TROYcd NF-kB luciferase reporter, 4 h; inhibition, % at 10 µM; actives 0.98% (n = 360,000);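 active means compounds whose plate-normalised and pattern-corrected inhibition of the luciferase reporter signal at the single screening dose is 50% or more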
TWEAK-Fn14 inh: inhibitors of TWEAK-Fn14 interaction signaling. TWEAK-stimulated Fn14 reporter cells, luciferase luminescence, 8 h. inhibition, % at 10 µM. actives 2% (n = 360,000). AID 1159606; in the data active means inhibition above about 50%
CaV13 ICDI inh: Disruptors of the CACNA1D IQ motif to Ca2+-dependent inactivation inhibitor domain association, primary screening, Förster resonance energy transfer in intact living …. inhibition, % at 12.3 µM. HEK cells, CFP/YFP FRET ICDI-IQ, plate reader, 10 min; percent FRET-ratio fall versus neutral wells. actives 0.098% (n = 340,000);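 active means mean replicate inhibition of at least 30% and at least 1% of replicates passing that level; inconclusive means only one of the two criteria is met; inactive means neither criterion is met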;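 further: 0% = median of the neutral control wells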
Numbers without * were called inactive; i = inactive; ? = inconclusive; . = not tested or not shown; + = active, no number.

SMILES | XiGFP reactiv | LGR2 inh | TROY NFkB inh | TWEAK-Fn14 inh | CaV13 ICDI inh
CC(=O)N1CCN(Cc2nc3cc(NC(=O)c4ccccc4Cl)ccc3n2C)CC1 | 0.1 | 15.2 | -9.3 | 13.2 | -6.3
CC(=O)/C(N=Nc1cc2c(c([N+](=O)[O-])c1C)C(C)(C)CC2(C)C)=C(\C)O | 0.0 | . | 80.8* | 96.1* | -24.4
COc1ccc(-c2c(C)nn3c(N)c(C#N)cnc23)cc1OC | 0.0 | . | -5.8 | 50.4* | -1.8
Nc1c(C(O)(C(F)(F)F)C(F)(F)F)cc(C(O)(C(F)(F)F)C(F)(F)F)c2ccccc12 | . | . | 51.8* | 44.5 | .
C[C@@H]1CN([C@@H](C)CO)C(=O)c2cc(NC(=O)Cc3cn(C)c4ccccc34)ccc2O[C@@H]1CN(C)S(=O)(=O)c1cccs1 | -1.0 | 8.7 | . | . | .
CC(C)C#Cc1cnc2c(c1)C(=O)N([C@H](C)CO)C[C@@H](C)[C@H](CN(C)C(=O)c1cccnc1)O2 | -0.8 | -11.7 | . | . | .
CCOC(=O)c1oc2ccccc2c1CN1CCN(C)CC1 | . | . | . | 86.3* | -6.6
COc1ccc(/C=N/Nc2ncnc3sc4c(c23)CCCC4)cc1OC | -0.1 | 13.8 | 81.5* | 89.7* | -1.8
CNC(=O)C[C@H]1CC[C@H]2[C@H](COc3ccc(NC(=O)Nc4cccc(Cl)c4)cc3C(=O)N2C)O1 | 0.1 | -1.6 | . | . | .
C[C@@H]1CN([C@H](C)CO)C(=O)Cc2cc(NC(=O)Nc3ccccc3)ccc2O[C@@H]1CN(C)Cc1ccc(Oc2ccccc2)cc1 | 0.0 | -15.6 | . | . | .
CNC(=O)C[C@H]1CC[C@H]2[C@@H](COc3ccc(NC(=O)c4ccno4)cc3C(=O)N2C)O1 | 0.4 | 8.9 | . | . | .
c1ccc(Nc2ncnc3sc4c(c23)CCC4)cc1 | . | . | -3.2 | -0.2 | -5.1
CCn1c(CNc2nc3ccccc3n2C(C)C)nc2ccccc21 | . | . | 6.7 | 99.1* | -7.8
COc1cc(-c2cc3nc(NCCOc4ccccc4)ccn3n2)cc(OC)c1OC | 0.1 | -4.9 | 22.6 | 58.3* | -5.0
O=C(/C=C/c1cc(Br)ccc1O)c1ccco1 | 0.0 | 27.3 | 32.9 | 62.3* | -16.4
COc1cccc(NC(=O)N2CC(=O)N3[C@H](CO)[C@H](c4ccc(Br)cc4)[C@@H]3C2)c1 | 0.0 | -1.3 | . | . | .
COc1cccc(/C=C2\SC(=S)N(CCCC(=O)Nc3cc(C)on3)C2=O)c1 | -0.2 | 4.1 | 2.0 | -36.1 | -2.1
O=C(CCc1nc(-c2ccccc2)no1)NCc1ccccc1CN1CCOCC1 | 0.1 | -13.4 | 4.9 | -9.9 | -5.5
CC(C)(C)[C@@H]1C=C(C(=O)O)O[C@H](OCCCCO)C1 | -0.3 | 6.4 | -8.9 | -4.0 | -5.7
COc1cc(C(C)=O)ccc1OCC(=O)Nc1ccc(C)c(S(=O)(=O)N2CCCCCC2)c1 | -0.1 | 45.4 | 62.7* | 83.8* | -16.5
CN(C)CC(=O)Nc1ccc2c(c1)[C@H]1C[C@@H](CC(=O)N3CCc4ccccc4C3)O[C@H](CO)[C@H]1O2 | 0.0 | 13.6 | . | . | .
Cc1ccc(S(=O)(=O)c2ccc(C)cc2)cc1 | . | 4.0 | -7.0 | 0.4 | -8.5
COc1cc2cc(NC(C)=O)cc(NCc3ccccc3)c2cc1OC | 0.0 | 0.1 | 58.7* | -5.7 | -3.7
Cc1cc(C)cc(NC(=O)NCc2c(-c3ccccc3)noc2C)c1 | 0.3 | 2.7 | -18.5 | -5.3 | -4.9
O=C(NCC[C@@H]1CC[C@@H](NC(=O)C2CCOCC2)[C@@H](CO)O1)c1ccc(F)cc1 | 0.2 | 5.3 | . | . | .
SMILES | XiGFP reactiv | LGR2 inh | TROY NFkB inh | TWEAK-Fn14 inh | CaV13 ICDI inh
C[C@@H]1CN([C@H](C)CO)C(=O)c2cc(-c3ccc(F)cc3)cnc2O[C@@H]1CN(C)C(=O)NC1CCCC1 | -1.0 | 30.2 | . | . | .
O=C(CSc1nc2ccccc2c(=O)n1Cc1ccco1)c1ccccc1 | . | . | 14.6 | 51.5* | -7.1
O=C(OCn1ncc(Cl)c(Cl)c1=O)c1ccc(C(F)(F)F)cc1 | . | 7.5 | 24.6 | 79.0* | -9.2
O=C(NCCCl)NNc1c(Cl)cc(Cl)cc1Cl | 0.0 | 4.4 | 71.7* | 51.1* | -5.2
CC(C)(C)C(=O)Nc1ccc(/C=C/C(=O)c2ccco2)cc1 | 0.3 | 17.1 | 71.7* | 54.2* | -24.6
COc1cc2c3nnc(-c4ccc(F)cc4)c-3cn(Cc3ccccc3)c2cc1OC | 90.7* | 15.9 | -133.1 | i | -20.7
CCOC(=O)c1sc2nc3c(cc2c1N)COC(C(C)C)C3 (configuration not stated) | . | . | 65.8* | 85.4* | -3.5
CCCC(=O)Nc1ccc2c(c1)C(=O)N(C)C[C@@H](OC)[C@@H](C)CN(Cc1ccncc1)[C@H](C)CO2 | 0.8 | 15.6 | . | . | .
N#CC1=C(N)N2C(=C(C#N)C1c1cccc(Br)c1)Nc1ccccc12 (configuration not stated) | -0.1 | 26.2 | 72.5* | 94.3* | -13.9
O=C(Nc1ccc(N2CCN(C(=O)c3ccccc3)CC2)cc1)c1cc2ccccc2o1 | . | 81.6* | 70.4* | 91.1* | .
Cc1ccc(/C=C/C(=O)NN2CCN(C)CC2)cc1 | 0.0 | 0.4 | -8.2 | -18.4 | .
CC(C)(C)NS(=O)(=O)c1ccc2[nH]c3c(c2c1)CCCCC3 | 0.0 | -3.8 | 4.5 | 20.8 | -18.5
COCc1cc(Sc2ccc(Cl)cc2)nc(C)n1 | -0.1 | 7.4 | 21.7 | 12.5 | -1.9
COc1ccc(CN(C(=O)CSc2nnc(-c3ccccc3C)o2)c2ccc(F)cc2)cc1 | . | . | -17.4 | 17.2 | -1.5
CC(OC(=O)c1ccc(O)cc1)C(=O)Nc1nc(-c2ccccc2)cs1 (configuration not stated) | 0.1 | -2.0 | 41.6 | 55.1* | -18.8
COc1ccc(C(=O)N2CCNC(=O)C2CC(=O)Nc2ccc(C)cc2)cc1 (configuration not stated) | 0.2 | 14.8 | -5.5 | 54.7* | 1.7
Cc1nn(-c2ccccc2)c(N2CCCC2)c1/C=N/NC(=S)Nc1ccccc1F | 0.4 | -39.1 | 64.5* | 25.6 | -2.8
Cc1cc(/C=C2\SC(=S)N(C)C2=O)c(C)n1-c1ccccc1O | 0.2 | -32.5 | 60.7* | 96.5* | -6.3
CCCC(C(=O)NC(C)(C)C)N(CC1CCCO1)C(=O)CNS(=O)(=O)c1ccc(F)cc1 (configuration not stated) | 0.1 | 1.8 | -4.7 | 85.2* | -2.2
Cc1ccc(Nc2nc(Cl)nc(N(C)C#N)n2)cc1 | . | 1.4 | 8.7 | 89.5* | -5.6
O=C(C[C@H]1CC[C@H]2[C@@H](COC[C@@H](O)CN2C(=O)Nc2cc(Cl)cc(Cl)c2)O1)N1CCCCC1 | 0.2 | -14.3 | . | . | .
Cn1c(=O)c2c(nc(NCCNC(=O)c3ccco3)n2Cc2ccccc2)n(C)c1=O | 0.0 | 12.0 | -14.1 | 98.4* | -2.4

Compound activity (PubChem)
